# Measured values from paper PMC9292215 (Clinical Pharmacology and Therapeutics, 2021).
# Columns and labels:
# [1] = test system: anandamide (AEA); assay: Plasma anandamide; type: in vivo, human; conditions: for AEA AUC0–24: Day 1; for AEA AUC0–τ: Day 10
# Outline: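 In a double-blind, placebo-controlled multiple-dose part, healthy adult men and women in groups of eight (six active, two placebo) took oral test compound once daily for 10 days. They fasted at least 8 h before and 1 h after dosing. Plasma anandamide AUCs were taken on Days 1 and 10, with a Day 10/Day 1 ratio. Data are mean (CV%); tmax is median (range).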
# [2] = molecular target: T1, FAAH (Homo sapiens, UniProt O00519); assay: Leukocyte FAAH activity in participants; type: in vivo
# T1 sequence (O00519 1-579): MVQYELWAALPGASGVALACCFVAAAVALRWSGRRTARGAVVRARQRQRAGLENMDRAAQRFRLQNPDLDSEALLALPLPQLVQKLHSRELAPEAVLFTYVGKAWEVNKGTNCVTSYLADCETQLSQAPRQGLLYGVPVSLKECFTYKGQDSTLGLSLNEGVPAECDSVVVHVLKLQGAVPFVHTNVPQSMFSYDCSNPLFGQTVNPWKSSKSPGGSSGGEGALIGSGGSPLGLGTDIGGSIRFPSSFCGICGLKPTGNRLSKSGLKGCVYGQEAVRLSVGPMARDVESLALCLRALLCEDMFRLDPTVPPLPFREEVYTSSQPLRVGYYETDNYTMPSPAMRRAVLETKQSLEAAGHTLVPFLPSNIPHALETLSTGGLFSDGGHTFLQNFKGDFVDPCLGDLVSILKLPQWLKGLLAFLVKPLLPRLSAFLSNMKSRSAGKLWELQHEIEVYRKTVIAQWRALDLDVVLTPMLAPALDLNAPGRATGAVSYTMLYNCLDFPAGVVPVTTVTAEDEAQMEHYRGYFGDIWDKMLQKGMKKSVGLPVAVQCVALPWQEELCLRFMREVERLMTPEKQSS
# Outline: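 Healthy men and women aged 18–55 years (BMI 19–30 kg/m²) took single oral capsule doses of test compound (0.25–100 mg) or matching placebo in a double-blind design. They fasted at least 8 h before and 1 h after dosing. Leukocyte FAAH activity was followed after dosing and expressed as percent inhibition, judged by visual inspection. Values are means of six participants per group.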
smiles,measurement,setting,value
"CN(C(=O)n1cnc(-c2ccc[n+]([O-])c2)c1)C1CCCCC1 [BIA 10-2474, 3-(1-(cyclohexyl(methyl)carbamoyl)-1H-imidazol-4-yl)pyridine 1-oxide]",AEA Ratio (AUCD10/D1),[1]; 2.5 mg once daily,1.27
same,AEA AUC0–24,[1]; 2.5 mg once daily,42.8 (17.1) ng⋅hour/mL
same,AEA AUC0–τ,[1]; 2.5 mg once daily,54.2 (9.41) ng⋅hour/mL
same,AEA Ratio (AUCD10/D1),[1]; 5 mg once daily,1.25
same,AEA AUC0–24,[1]; 5 mg once daily,44.9 (23.4) ng⋅hour/mL
same,AEA AUC0–τ,[1]; 5 mg once daily,56.3 (17.7) ng⋅hour/mL
same,AEA Ratio (AUCD10/D1),[1]; 10 mg once daily,1.16
same,AEA AUC0–24,[1]; 10 mg once daily,52.2 (19.3) ng⋅hour/mL
same,AEA AUC0–τ,[1]; 10 mg once daily,60.8 (17.9) ng⋅hour/mL
same,AEA Ratio (AUCD10/D1),[1]; 20 mg once daily,1.22
same,AEA AUC0–24,[1]; 20 mg once daily,51.2 (19.6) ng⋅hour/mL
same,AEA AUC0–τ,[1]; 20 mg once daily,62.8 (21.7) ng⋅hour/mL
same,BIA 10-2474 plasma exposure giving relevant AEA increases,[1]; achieved with 10 mg/day,"around 1,500 ng⋅h/mL"
same,AEA AUC0–t,[1]; single dose 0.25 mg,27.5 (34.1) ng⋅hour/mL
same,AEA AUC0–t,[1]; single dose 1.25 mg,68.0 (13.1) ng⋅hour/mL
same,AEA AUC0–t,[1]; single dose 2.5 mg,101 (17.2) ng⋅hour/mL
same,AEA AUC0–t,[1]; single dose 5 mg,109 (11.2) ng⋅hour/mL
same,AEA AUC0–t,[1]; single dose 10 mg,137 (8.92) ng⋅hour/mL
same,AEA AUC0–t,[1]; single dose 20 mg,149 (6.20) ng⋅hour/mL
same,AEA AUC0–t,[1]; single dose 40 mg,160 (26.42) ng⋅hour/mL
same,AEA AUC0–t,[1]; single dose 100 mg,188 (22.4) ng⋅hour/mL
same,increase in plasma AEA AUC compared with placebo,[1]; single dose 100 mg,12.5 fold
same,return of AEA to baseline,[1]; single doses,> 72 hours post dose
same,apparent maximum FAAH inhibition,"[2]; 5 mg and above, visual inspection",> 97%
same,duration of FAAH inhibition by more than 90%,[2]; doses above 2.5 mg,at least 72 hours
same,FAAH activity inhibited,"[2]; doses above 2.5 mg, for at least 72 hours",more than 90%
same,FAAH inhibition,"[2]; single dose 0.25 mg, visual inspection",more than 50%
